Assay results taken from ChEMBL document CHEMBL3351231, “Structure and antimicrobial activity of phloroglucinol derivatives from Achyrocline satureioides” (2015).
In brackets after ≈: the same amount, converted by molar mass.

Legend:
[1] = test system: Escherichia coli; experiment: Antimicrobial activity against Escherichia coli ATCC 35218 after 24 hrs by broth microdilution method; type: functional; settings: ATCC 35218, 24 h
Procedure, shortened: (§1)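 Strains kept at −80 °C in BHI broth with 20% glycerol and revived on BHI at 37 °C overnight. NCCLS standard broth microdilution with 1:2 serial dilutions from 1 to 128 μM and an inoculum of 1 × 10⁵ CFU/mL. Ampicillin and kanamycin served as controls.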

[2] = test system: Staphylococcus aureus; experiment: Antimicrobial activity against methicillin-resistant and vancomycin-intermediate Staphylococcus aureus NRS402 after 24 hrs by broth microdilution method; type: functional; settings: NRS402, 24 h
Procedure, shortened: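 Broth microdilution per NCCLS standard; strain stored at -80 °C in BHI broth with 20% glycerol, revived on BHI at 37 °C overnight. […] Ampicillin and kanamycin included as controls.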

[3] = test system: Nakaseomyces glabratus; experiment: Antimicrobial activity against Candida glabrata ATCC 9984 after 24 hrs by broth microdilution method; type: functional; settings: ATCC 9984, 24 h
[4] = test system: Staphylococcus aureus; experiment: Antimicrobial activity against methicillin-sensitive Staphylococcus aureus ATCC 25923 after 24 hrs by broth microdilution method; settings: ATCC 25923, 24 h
[5] = test system: Candida albicans; experiment: Antimicrobial activity against Candida albicans […] after 24 hrs by broth microdilution method; type: functional
[6] = test system: Enterococcus faecalis; experiment: Antimicrobial activity against Enterococcus faecalis ATCC 29212 after 24 hrs by broth microdilution method; type: functional; settings: ATCC 29212, 24 h; procedure, shortened: as §1
[7] = test system: Saccharomyces cerevisiae; experiment: Antimicrobial activity against Saccharomyces cerevisiae BY4741 after 24 hrs by broth microdilution method; type: functional; settings: BY4741, 24 h

Row | Structure (SMILES) | MIC [1] [µM] | MIC [2] [µM] | MIC [3] [µM] | MIC [4] [µM] | MIC [5] [µM] | MIC [6] [µM] | MIC [7] [µM]
1 | C=C(C)C(O)Cc1c(O)c(C(=O)C(C)CC)c(O)c2c1oc1c(C(=O)C(C)CC)c(O)c(CC=C(C)C)c(O)c12 (configuration not stated) [ACHYROFURAN] | > 128 | < 1 | > 128 | < 1 | > 128 | 2 (≈ 1.11 µg/mL) | > 128
2 | CCc1[nH]c(=O)c(Cc2c(O)c3c(c(C(=O)[C@@H](C)CC)c2O)OC(C)(C)C=C3)c(O)c1C | > 128 | 32 (≈ 14.1 µg/mL) |  | 32 (≈ 14.1 µg/mL) |  | > 128 | 
3 | CCc1oc(=O)c(Cc2c(OC(C)=O)c3c(c(C(=O)[C@@H](C)CC)c2OC(C)=O)OC(C)(C)C=C3)c(OC(C)=O)c1C | > 128 | > 128 |  | > 128 |  | > 128 | 
4 | CCc1oc(=O)c(Cc2c(O)c3c(c(C(=O)[C@@H](C)CC)c2O)OC(C(C)(C)O)C3)c(O)c1C (some centres not stated) | > 128 | > 128 |  | > 128 |  | > 128 | 
5 | CCc1oc(=O)c(Cc2c(O)c(C(=O)[C@@H](C)CC)c3c(c2O)C2OC2C(C)(C)O3)c(O)c1C (some centres not stated) | > 128 | > 128 |  | > 128 |  | > 128 | 
6 | CCc1oc(=O)c(Cc2c(O)c3c(c(C(=O)[C@@H](C)CC)c2O)OC(C)(C)C(Br)=C3)c(O)c1C | > 128 | 8 (≈ 4.17 µg/mL) |  | 16 (≈ 8.34 µg/mL) |  | > 128 | 
7 | CCc1oc(=O)c(Cc2c(O)c(C(=O)[C@@H](C)CC)c3c(c2OC)C=CC(C)(C)O3)c(OC)c1C | > 128 | > 128 |  | > 128 |  | > 128 | 
8 | C=C(C)C(O)Cc1c(O)c(C(=O)[C@@H](C)CC)c2oc3c4c(c(C(=O)[C@@H](C)CC)c(O)c3c2c1O)OC(C)(C)C=C4 (some centres not stated) | > 128 | 32 (≈ 17.6 µg/mL) | > 128 | 32 (≈ 17.6 µg/mL) | > 128 | 64 (≈ 35.2 µg/mL) | > 128
9 | CCc1oc(=O)c(Cc2c(O)c3c(c(C(=O)[C@@H](C)CC)c2O)OC(C)(C)CC3)c(O)c1C | > 128 | > 128 |  | > 128 |  | > 128 | 
10 | CCc1oc(=O)c(Cc2c(O)c(CCC(C)C)c(O)c(C(=O)[C@@H](C)CC)c2O)c(O)c1C | > 128 | 4 (≈ 1.79 µg/mL) |  | 4 (≈ 1.79 µg/mL) |  | 32 (≈ 14.3 µg/mL) | 
11 | C=C(C)[C@@H]1Cc2c(O)c(Cc3c(O)c(C)c(CC)oc3=O)c(O)c(C(=O)[C@@H](C)CC)c2O1 | > 128 | 64 (≈ 28.3 µg/mL) | > 128 | 32 (≈ 14.2 µg/mL) | > 128 | 64 (≈ 28.3 µg/mL) | > 128
12 | CCc1oc(=O)c(Cc2c(O)c(CC=C(C)C)c(O)c(C(=O)[C@@H](C)CC)c2O)c(O)c1C | > 128 | 8 (≈ 3.56 µg/mL) | > 128 | 8 (≈ 3.56 µg/mL) | > 128 | 64 (≈ 28.4 µg/mL) | > 128
13 | CCc1oc(OC)c(Cc2c(O)c(C(=O)[C@@H](C)CC)c3c(c2OC)C=CC(C)(C)O3)c(=O)c1C | > 128 | > 128 |  | > 128 |  | > 128 | 
14 | COc1c(-c2ccccc2)oc2c(OC)c(O)cc(O)c2c1=O [GNAPHALIIN] | > 128 | > 128 | > 128 | > 128 | > 128 | > 128 | > 128
15 | NC[C@H]1O[C@H](O[C@H]2[C@H](O)[C@@H](O[C@H]3O[C@H](CO)[C@@H](O)[C@H](N)[C@H]3O)[C@H](N)C[C@@H]2N)[C@H](O)[C@@H](O)[C@@H]1O [KANAMYCIN] | > 128 | 240 (≈ 116 µg/mL) |  | 2.8 (≈ 1.36 µg/mL) |  | 360 (≈ 174 µg/mL) | 
16 | CCc1oc(=O)c(Cc2c(O)c3c(c(C(=O)[C@@H](C)CC)c2O)OC(C)(C)[C@@H](O)C3)c(O)c1C | > 128 | > 128 | > 128 | > 128 | > 128 | > 128 | > 128
17 | CC1(C)S[C@@H]2[C@H](NC(=O)[C@H](N)c3ccccc3)C(=O)N2[C@H]1C(=O)O [AMPICILLIN] | > 128 | 120 (≈ 41.9 µg/mL) |  | < 1 |  | 8.8 (≈ 3.07 µg/mL) | 
18 | CCc1oc(OC)c(Cc2c(O)c3c(c(C(=O)[C@@H](C)CC)c2O)OC(C)(C)C=C3)c(=O)c1C | > 128 | > 128 |  | > 128 |  | > 128 | 
19 | CCc1oc(=O)c(Cc2c(O)c3c(c(C(=O)[C@@H](C)CC)c2O)OC(C)(C)C=C3)c(O)c1C | > 128 | 64 (≈ 28.3 µg/mL) | > 128 | 64 (≈ 28.3 µg/mL) | > 128 | > 128 | > 128
